In the library only some 9.2% were active in any assay of this set; here they are far more common.
Autophagy mod: autophagy modulation, high-content screen; MEF GFP-LC3 puncta imaging; test concentration mostly 10 µM; calls only at 10 µM (by protocol); 190,000 tested, 0.98% active; AID 463193;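 active = percentage of spot-positive cells more than 3 SD above its plate mean, without a fluorescence outlier flag or 80% toxicity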;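 note: spot-positive cell cutoff set from DMSO-treated cells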
Lmaj promast: Leishmania major promastigote growth inhibition; AID 1063; 200,000 tested, 9% active; inhibition, % at 10 µM; Leishmania major promastigotes, resazurin fluorescence viability; in the data active = inhibition above about 50%;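 note: promastigotes grown with compound for 44 hours at 28 °C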
bCat KO growth: beta-catenin-lacking colon tumor cell growth suppression; 140,000 tested, 1.5% active; viability, % at 10 µM; HCT116 beta-catenin knockout viability, CellTiter-Glo, 60 h; stronger effect = lower value;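 active = viability at or under a set limit, the compound median less 4 SD, cut at about 6% in these data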;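 note: 0% = Hyamine 1622 control at 20 µM and 100% = untreated cell control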
Dynein transport: dynein cargo transport inhibition. 3617.4 mouse cells, GR-EGFP nuclear translocation imaging; test concentration mostly 20 µM; stimulated with dexamethasone, 1 µM; stronger effect = lower value. AID 1381. 220,000 tested, 0.47% active. z-score, hits read low;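 active = plate z-score of nuclear minus cytoplasmic receptor signal below a set negative limit, without overly bright fluorescence or cell loss, cut at about -3.5 in these data, passing the limit was not always enough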;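 note: z-score of nuclear minus cytoplasmic ring GR-EGFP intensity difference per well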
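Schedule: 48 h induction, then 1 h compound, then 30 min agonist, 37 °C. Buffer or medium: tetracycline-free induction medium containing charcoal-stripped FBS. Reagent: 1.0 µM final dexamethasone stimulus. Evaluation: nuclear versus cytoplasmic GR-EGFP signal, averaged per well. Signal: high-content fluorescence imaging after fixation.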
HCT116 PTEN-null: PTEN-deleted cell growth suppression | HCT116 PTEN-null viability, CellTiter-Glo, 60 h; stronger effect = lower value | viability, % at 10 µM | 140,000 tested, 1.2% active;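 active = viability at or below a set limit, 4 SD under the median of all tested compounds, cut at about 3.7% in these data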;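 note: PTEN knockout HCT116 line with beta catenin targeted HCT116 as companion control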
The depositor's hits bear a star; i = inactive; x = not tested or not shown; + = active, no number.

SMILES | Autophagy mod | Lmaj promast | bCat KO growth | Dynein transport | HCT116 PTEN-null
Cc1ccc(C(=O)N/N=C/c2ccc(-c3cccc(Cl)c3)o2)cn1 | x | x | x | -3.5 | x
CCOC(=O)N1CCC(N2Cc3cccc(C(=O)N4CCN(c5cccc(C)c5C)CC4)c3C2=O)CC1 | i | 62* | x | -0.2 | x
Cc1nn(-c2ccccc2)c(N2CCCC2)c1/C=N/Nc1ccc(S(=O)(=O)Nc2ccccc2)cc1[N+](=O)[O-] | i | 97* | 41 | 1.4 | 23
Cc1noc(C)c1COc1ccc(C(=O)Nc2ccccc2)cc1 | i | -3 | x | -0.36 | x
CCOC(=O)c1ccc(Oc2c(C)oc3cc(OS(C)(=O)=O)ccc3c2=O)cc1 | i | 53* | 82 | 1.9 | 79
COc1ccc2cc3cc(C(=O)NCc4cccnc4)oc3nc2c1 | i | 15 | x | 2.2 | x
C=CCNC(=O)c1c(Cl)nc(C)c([N+](=O)[O-])c1C | i | -5 | 94 | 0.66 | 84
c1ccc(C2Nc3ccccc3-c3nc4ccccc4n32)cc1 (centres undefined) | i | 69* | 78 | -0.28 | 72
CN1CCC(N(C)C(=S)Nc2ccc(SC(F)F)cc2)CC1 | i | 76* | 96 | 0.21 | 89
N#Cc1ccc(NC(=O)Nc2ccc(Cl)cc2)cc1 | i | 28 | 4.0* | -0.44 | 3.4*
CCOC(=O)C1=C(C)Nc2sc(C(=O)c3ccc(C)cc3)c(N)c2C1c1ccc(C(=O)OC)cc1 (centres undefined) | i | 81* | 78 | -0.059 | 75
CC(=O)c1cc(CN2CCN(CCc3ccccc3)C(CCO)C2)cs1 (centres undefined) | i | 77* | x | 0.27 | x
O=C(NC1CCNCC1)C1CC1 | i | -6 | x | -0.47 | x
Cc1ccc(NC(=O)CCn2c(=O)oc3ccccc32)c(C)c1 | i | -3 | 98 | -0.58 | 85
Clc1ccc(CSc2ncnc3nc[nH]c23)cc1 | i | -10 | 95 | 2.9 | 81
O=C(O)COc1ccc(/C=C/c2nc3ccc([N+](=O)[O-])cc3s2)cc1 | x | x | x | 0.37 | x
COc1ccc(NC(=O)CSc2nc3ccccc3c(=O)n2CCCN2CCCCC2)c(OC)c1 | i | 100* | 2.6* | 3.3 | 3.1*
COC(=O)Nc1ccc(S(=O)(=O)Nc2ccc(C)cc2)cc1 | i | -19 | 98 | -0.59 | 105
O=C(Oc1cccc2ccccc12)c1ccco1 | i | 9 | 94 | -0.31 | 99
COc1cccc(NC(=S)NNC(=O)C(C)n2nc(C)c([N+](=O)[O-])c2C)c1 (centres undefined) | i | -8 | 108 | 0.55 | 100
CC(C)Nc1ccc(Nc2ccnc3cc4ccccc4cc23)cc1 | x | x | x | -3.2 | x
CCOC(=O)c1ccccc1NC(=O)CSc1nnnn1C1CCCCC1 | i | 8 | 89 | -1.3 | 82
Cc1oc2c(CN(C)C)c(O)ccc2c(=O)c1-c1ccc2ccccc2n1 | i | 76* | 97 | -0.18 | 91
COc1ccc(CCNC2CC(=O)N(C)C2=O)cc1OC (centres undefined) | i | -9 | 96 | -1.2 | 99
COc1ccc(/C=N/Nc2nc(Nc3ccccc3)nc(N3CCCC3)n2)cc1 | i | 12 | x | -0.62 | x
SMILES | Autophagy mod | Lmaj promast | bCat KO growth | Dynein transport | HCT116 PTEN-null
CCn1cc(C(=O)Nc2cc3c(cc2NC(C)=O)OCCO3)c(=O)c2ccc(C)nc21 | i | 1 | x | 0.77 | x
COc1cc(C(=O)Nc2nc3ccc(S(=O)(=O)N4CCOCC4)cc3s2)cc(OC)c1OC | i | 61* | 78 | -1.2 | 72
CCCCS(=O)(=O)/C=C\C1C2C=CC(C2)C1S(=O)(=O)CCCC (centres undefined) | i | -2 | 91 | 0.41 | 97
CCN(CC)S(=O)(=O)c1ccc(OC)c(NC(=O)/C=C/c2ccco2)c1 | x | x | x | -0.46 | x
Cc1nn(-c2ccc(Cl)cc2)c(=O)c2ccccc12 | i | -3 | x | -0.89 | x
Cc1ccc(NC(=O)Nc2cccc(Cl)c2)c(C(=O)O)c1 | i | 1 | x | -0.38 | x
Cc1nc(-c2c(C(=O)NNC(=O)Nc3c(C)cccc3C)noc2C)cs1 | x | x | x | -0.66 | x
Cc1c(NC(=O)c2ccc(N3CCCC3)c([N+](=O)[O-])c2)cccc1-c1nc2ccccc2s1 | i | 71* | 82 | 0.47 | 88
Cc1cc(C)nc(-n2nc(C)c3c(C(=O)O)cc(-c4cccc(Br)c4)nc32)n1 | x | x | x | 0.12 | x
O=c1c2nncn2c2cc(C(F)(F)F)ccc2n1CCNc1ncc(C(F)(F)F)cc1Cl | x | x | x | -1.1 | x
O=[N+]([O-])c1ccc(N2CCN(c3ccc(Cl)nn3)CC2)c(Cl)c1 | i | 2 | 66 | 1.3 | 62
c1ccc2c(-c3cc(C4CCNCC4)[nH]n3)cccc2c1 | i | 36 | x | -0.67 | x
Cc1ccccc1Cn1c(=N)n(CC(=O)c2ccc([N+](=O)[O-])cc2)c2ccccc21 | i | 100* | 1.9* | -0.22 | 1.4*
Cc1c(C(=O)Nc2ccc(Cc3ccncc3)cc2)cccc1[N+](=O)[O-] | i | 96* | 40 | -0.99 | 52
CCOC(=O)C1CCC(CN(Cc2ccccc2C)S(=O)(=O)c2ccc([N+](=O)[O-])cc2)CC1 (centres undefined) | i | 86* | 71 | -0.52 | 64
O=c1c2ccccc2nc(SCc2nc(-c3ccccc3)no2)n1-c1ccc(F)cc1 | i | 87* | 69 | -0.39 | 66
CCN(c1ccccc1)S(=O)(=O)c1cc(C(=O)Oc2ccc3c(C)cc(=O)oc3c2)ccc1C | i | 67* | 96 | -1.6 | 107
COc1cc(/C=N/N=C(N)N)ccc1OCc1ccc(Cl)cc1 | i | 101* | x | -4.6 | x
CCOc1cc(/C=N\Nc2nc(Nc3ccccc3)nc(N3CCOCC3)n2)ccc1OC(=O)c1ccco1 | i | 88* | 28 | 0.53 | 23
CCN1CCCC1CNCC(O)COc1ccc(C(C)(C)C)cc1C (centres undefined) | i | 86* | x | 1.3 | x
O=C(c1ccc(Cl)cc1)C1CCN(C(=O)NC2CCCCC2)CC1 | i | 52* | 81 | -0.36 | 86
Cc1cc(C)c(NS(=O)(=O)c2ccc3c(c2)NC(=O)CC(=O)N3)c(C)c1 | i | 24 | 102 | -0.58 | 101
COc1ccc(-c2ccc(/C=N/NC(=O)c3cccnc3)o2)c([N+](=O)[O-])c1 | + | 75* | 88 | -2.4 | 98
CN(C)C(C)(C)C#CCC(c1ccccc1)c1ccccc1 | i | 100* | 73 | -0.77 | 86

Screening results deposited in PubChem by several laboratories.
